ChEMBL document CHEMBL4396917, “Synthesis and biological evaluation of novel benzylidene-succinimide derivatives as noncytotoxic antiangiogenic inhibitors with anticolorectal cancer activity in vivo” (Eur J Med Chem, 2019)
The source made the active and inactive calls. No cut-off for these calls is given here.

Experiments:
HUVEC [1] = experiment: Induction of apoptosis in VEGF-stimulated HUVEC assessed as early apoptotic cells at 1 uM after 24 hrs by Annexin V-FITC/propidium iodide staining based flow cytometric analysis (reference value: 7%); type: cell-based; conditions: human
Method in brief: (§1)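 HUVECs plated at 5×10^5 per well and treated 24 h with 1, 5, 10 or 20 μM. Detached and adherent cells were pooled, washed in ice-cold PBS and resuspended in fresh medium. 1×10^5 cells were stained with annexin-V-FITC in annexin-V buffer for 20 min in the dark, then PI (50 μg/mL) was added. Read-out by flow cytometry.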

HUVEC [2] = experiment: Cytotoxicity against HUVEC at 1 to 5 uM measured after 48 hrs; type: cell-based; conditions: human
HT-29 [3] = experiment: Antitumor activity against human HT-29 cells xenografted in mouse assessed as increase in apoptosis in tumor at 20 to 60 mg/kg, po administered every ither day for 3 weeks and measured at 20 days post treatment by TUNEL assay; type: functional, organism-based
HT-29 [4] = experiment: Antiangiogenic activity in human HT-29 cells assessed as decrease in secreted MMP9 activity at 1 to 20 uM after 24 hrs by gelatin zymography; type: functional, cell-based
Method in brief: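 HT29 cells treated 1, 5, 10 or 20 μM for 24 h; supernatant run non-reducing on 10% SDS-PAGE with 2% gelatin; SDS removed with 2% Triton X-100, gel incubated 48 h at 37°C in Tris pH 7.5/NaCl/CaCl2 buffer, Coomassie stained; clear MMP-2 and MMP-9 bands quantified by densitometry.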

HT-29 [5] = experiment: Antitumor activity against human HT-29 cells xenografted in mouse assessed as reduction in mTOR phosphorylation in tumor at 20 to 60 mg/kg, po administered every other day for 3 weeks and measured at 20 days post treatment by immunohistochemical staining; type: functional, organism-based
HT-29 [6] = experiment: Downregulation of HIF1-alpha mRNA expression in human HT-29 cells after 24 hrs by RT-qPCR assay; type: functional, cell-based
Method in brief: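 HT29 cells treated with 1, 5, 10 or 20 μM for 24 h; total RNA extracted with TRIzol; SYBR Green qPCR, 40 cycles of 5 s at 95°C and 60 s at 60°C in 20-μL reactions.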

HUVEC [7] = experiment: Induction of apoptosis in VEGF-stimulated HUVEC assessed as late apoptotic cells at 1 uM after 24 hrs by Annexin V-FITC/propidium iodide staining based flow cytometric analysis (reference value: 11.3%); type: cell-based; conditions: human; method in brief: as §1
HUVEC [8] = experiment: Antiinvasive activity in HUVEC assessed as inhibition of VEGF-induced cell invasion at 1 uM after 6 hrs by crystal violet staining based transwell assay relative to control; type: functional; conditions: Homo sapiens
Method in brief: (§2)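 Transwell: 1×10⁴ HUVECs in serum-free M200 in top chamber with vehicle or compound; bottom chamber M200 with 10% FBS; 6 h at 37°C; cells on membrane underside fixed in 4% paraformaldehyde, stained 0.1% crystal violet, imaged and counted.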

HUVEC [9] = experiment: Inhibition of Akt/mTOR signalling in VEGF-induced HUVEC assessed as reduction in mTOR phosphorylation at Ser2448 residue at 1 to 20 uM pre-incubated for 1.5 hrs followed by VEGF stimulation and measured after 30 mins by Western blot analysis; type: cell-based; conditions: Homo sapiens
Method in brief: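 HUVECs were starved overnight, pretreated 1.5 h with 1, 5, 10 or 20 μM, then stimulated with VEGF (50 ng/mL) for 30 min. Lysates were equalized by Bradford assay, about 20 μg protein was resolved on gradient SDS-PAGE and immunoblotted with phospho-specific antibodies. Detection by HRP secondary antibodies and ECL.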

HUVEC [10] = experiment: Induction of apoptosis in VEGF-stimulated HUVEC assessed as necrotic cells at 10 uM after 24 hrs by Annexin V-FITC/propidium iodide staining based flow cytometric analysis (reference value: 12.1%); type: cell-based; conditions: human; method in brief: as §1
HT-29 [11] = experiment: Antitumor activity against human HT-29 cells xenografted in mouse assessed as reduction in cell proliferation in tumor at 20 to 60 mg/kg, po administered every other day for 3 weeks and measured at 20 days post treatment by Ki-67 staining based assay; type: functional, organism-based
HUVEC [12] = experiment: Antiinvasive activity in HUVEC assessed as inhibition of VEGF-induced cell invasion at 10 uM after 6 hrs by crystal violet staining based transwell assay relative to control; type: functional; conditions: Homo sapiens; method in brief: as §2
HT-29 [13] = experiment: Downregulation of VEGF expression in human HT-29 cells after 24 hrs by immunoblot analysis; type: functional, cell-based
HT-29 [14] = experiment: Induction of apoptosis in human HT-29 cells assessed as necrotic cells at 5 uM after 72 hrs by Annexin V-FITC/propidium iodide staining based flow cytometric analysis (reference value: 1.3%); type: cell-based; conditions: ht-29, 72 h
HUVEC [15] = experiment: Antiangiogenic activity in HUVEC assessed as inhibition of VEGF-induced capillary like tube formation preincubated with VEGF for 20 mins followed by compound addition measured after 6 hrs by matrigel based tube formation assay; type: functional, cell-based; conditions: Homo sapiens
Method in brief: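 Matrigel (100 μL) set 1 h at 37°C; 2×10⁴ HUVECs in M200 with 10% FBS added per well plus 10 ng/mL VEGF; compound added after 20 min; incubated 6 h at 37°C, then capillary-like structures photographed.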

HT-29 [16] = experiment: Inhibition of Akt/mTOR signalling in human HT-29 cells assessed as reduction in mTOR phosphorylation at Ser2448 residue incubated for 24 hrs by immunoblot analysis; type: cell-based
Method in brief: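 HT29 cells were exposed to the indicated concentrations for 24 h. Cell lysates were then immunoblotted for the phosphorylated proteins.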

[17] = Induction of apoptosis in human HT-29 cells assessed as viable cells at 5 uM after 24 hrs by Annexin V-FITC/propidium iodide staining based flow cytometric analysis (reference value: 80.8 to 81.1%); type: cell-based; conditions: read-out: Activity
HUVEC [18] = experiment: Antimigratory activity in HUVEC assessed as reduction in VEGF-induced cell migration measured after 6 to 24 hrs by wound healing assay; type: functional, cell-based; conditions: Homo sapiens
Method in brief: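 Confluent HUVECs starved 12 h in M200 with 2% FBS, scratched with pipette tip; fresh M200 with 25 ng/mL VEGF plus vehicle, 2.5 μM sunitinib or compound (1, 2.5 μM); wound imaged at 0, 6, 12 and 24 h by inverted microscopy.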

Chorioallantoic membrane = experiment: Antiangiogenic activity in Leghorn chicken fertilized egg chorioallantoic membrane at 10 nM/egg measured after 48 hrs by CAM assay; type: functional, tissue-based; conditions: Gallus gallus
Method in brief: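 Fertile Leghorn eggs incubated at 37.8°C, 40% humidity; window opened on day 7; compound, sunitinib or 0.9% NaCl mixed with DMSO applied on filter paper onto CAM; 48 h incubation, methanol fixation, photography; nascent vessels counted.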

HUVEC [19] = experiment: Effect on total Src expression in VEGF-induced HUVEC at 1 to 20 uM pre-incubated for 2 hrs followed by VEGF stimulation and measured after 15 mins by Western blot analysis; type: ADME, cell-based; conditions: human, 0.25 h
Method in brief: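 HUVECs serum-starved overnight, pretreated with compound (methods: 1, 2.5, 5, 10 μM for 2 h; legend: 1, 5, 10, 20 μM for 1.5 h), then VEGF 50 ng/mL (methods: VEGF165, 15 min; legend: 30 min); lysates equalized by Bradford, ~20 μg protein resolved on gradient SDS-PAGE, immunoblotted, ECL detection.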

HT-29 [20] = experiment: Induction of apoptosis in human HT-29 cells assessed as necrotic cells at 20 uM after 24 hrs by Annexin V-FITC/propidium iodide staining based flow cytometric analysis (reference value: 3.9%); type: cell-based; conditions: ht-29, 24 h

Q: For `COc1ccc(NC(=O)c2cccc(/C=C3\CC(=O)N(c4ccc(C)cc4)C3=O)c2)cc1`, which Activity (HUVEC [1]) is on record?
A: Its Activity is 10.7%.

Q: What about the Activity (HUVEC [2]) of the same compound?
A: Its Activity is “Non-Toxic”.

Q: What about the Activity (HT-29 [3]) of the same compound?
A: The Activity was “Active”.

Q: What about the inhibition (HT-29 [4]) of the same compound?
A: Its inhibition is “Active”.

Q: What about the inhibition (HT-29 [5]) of the same compound?
A: The inhibition was “Active”.

Q: And the inhibition (HT-29 [6])?
A: The inhibition was “Dose-dependent effect”.

Q: What about the Activity (HUVEC [7]) of the same compound?
A: Its Activity is 10.4%.

Q: What about the inhibition at 1 µM (HUVEC [8]) of the same compound?
A: The inhibition at 1 µM was 20%.

Q: What about the inhibition (HUVEC [9]) of the same compound?
A: The inhibition was “Active”.

Q: And the Activity (HUVEC [10])?
A: Its Activity is 5.4%.

Q: What about the inhibition (HT-29 [11]) of the same compound?
A: The inhibition was “Active”.

Q: And the inhibition at 10 µM (HUVEC [12])?
A: The inhibition at 10 µM was 50%.

Q: What about the inhibition (HT-29 [13]) of the same compound?
A: Its inhibition is “Dose-dependent effect”.

Q: And the Activity (HT-29 [14])?
A: The Activity was 0.8%.

Q: What about the inhibition (HUVEC [15]) of the same compound?
A: Its inhibition is “Dose-dependent effect”.

Q: And the inhibition (HT-29 [16])?
A: Its inhibition is “Dose-dependent effect”.

Q: What about the viability at 24 h, 5 µM [17] of the same compound?
A: The viability at 24 h, 5 µM was 75.8 to 77.9%.

Q: What about the inhibition (HUVEC [18]) of the same compound?
A: The inhibition was “Dose-dependent effect”.

Q: What about the Activity (Chorioallantoic membrane) of the same compound?
A: Its Activity is “Active”.

Q: What about the Activity (HUVEC [19]) of the same compound?
A: The Activity was “Not Active”.

Q: What about the Activity (HT-29 [20]) of the same compound?
A: Its Activity is 2.3%.
